# Measurements from ChEMBL document CHEMBL2163205 (J Med Chem, 2012).
# Key:
# Cathepsin K = target: T1, Cathepsin K (Homo sapiens, UniProt P43235); experiment: Inhibition of human recombinant CatK assessed as suppression of enzyme-mediated Z-Phe-Arg-AMC cleavage incubated for 1 hrs by QFRET assay
# T1 sequence (P43235 whole entry): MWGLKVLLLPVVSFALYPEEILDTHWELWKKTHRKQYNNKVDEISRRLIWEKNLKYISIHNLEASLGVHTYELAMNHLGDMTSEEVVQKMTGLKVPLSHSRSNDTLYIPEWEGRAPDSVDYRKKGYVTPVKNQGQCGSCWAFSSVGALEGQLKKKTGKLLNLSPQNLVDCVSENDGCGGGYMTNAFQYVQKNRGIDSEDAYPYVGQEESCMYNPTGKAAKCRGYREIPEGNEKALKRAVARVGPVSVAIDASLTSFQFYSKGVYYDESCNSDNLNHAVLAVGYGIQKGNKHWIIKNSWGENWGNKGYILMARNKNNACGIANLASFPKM
# Cathepsin B = Cathepsin B (Homo sapiens, UniProt P07858); experiment: Inhibition of human recombinant CatB assessed as suppression of enzyme-mediated Z-Arg-Arg-AMC cleavage by QFRET assay
# Summary of the method: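 Recombinant human Cat B at 0.5 nM final was preincubated with compound for 30 min at room temperature. Z-Arg-Arg-AMC (100 μM final) was added in potassium phosphate buffer, pH 6.4, incubated 1 h, then stopped with acetic acid. Fluorescence read at ex 360/em 425 nm with background correction; IC50 by nonlinear regression.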
# [1] = Lipophilicity, log D of the compound at pH 7.4; details: buffer
# [2] = Aqueous solubility of the compound at pH 7.4; details: buffer
# Cathepsin S = Cathepsin S (Homo sapiens, UniProt P25774); experiment: Inhibition of human recombinant CatS assessed as suppression of enzyme-mediated Z-Val-Val-Arg-AMC cleavage by QFRET assay
# Summary of the method: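 Recombinant human Cat S at 0.5 nM final was preincubated with compound for 30 min at room temperature. Z-Val-Val-Arg-AMC (100 μM final) was added in potassium phosphate buffer, pH 6.4, incubated 1 h, then stopped with acetic acid. AMC fluorescence read at ex 360/em 425 nm; IC50 by nonlinear regression.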
# [3] = Intrinsic clearance in human liver microsomes assessed as metabolic turnover
# Procathepsin L = Procathepsin L (Homo sapiens, UniProt P07711); experiment: Inhibition of human recombinant CatL assessed as suppression of enzyme-mediated Z-Phe-Arg-AMC cleavage by QFRET assay
# Summary of the method: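 Recombinant human Cat L at 0.1 nM final was preincubated with compound for 30 min, then Z-Phe-Arg-AMC (10 μM final) was added. QFRET cleavage was run 1 h at room temperature and stopped with acetic acid. Fluorescence read at ex 360/em 425 nm; IC50 by variable-slope nonlinear regression.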
# [4] = Intrinsic clearance in rat liver microsomes assessed as metabolic turnover
# Sequence of Cathepsin S (P25774 whole entry): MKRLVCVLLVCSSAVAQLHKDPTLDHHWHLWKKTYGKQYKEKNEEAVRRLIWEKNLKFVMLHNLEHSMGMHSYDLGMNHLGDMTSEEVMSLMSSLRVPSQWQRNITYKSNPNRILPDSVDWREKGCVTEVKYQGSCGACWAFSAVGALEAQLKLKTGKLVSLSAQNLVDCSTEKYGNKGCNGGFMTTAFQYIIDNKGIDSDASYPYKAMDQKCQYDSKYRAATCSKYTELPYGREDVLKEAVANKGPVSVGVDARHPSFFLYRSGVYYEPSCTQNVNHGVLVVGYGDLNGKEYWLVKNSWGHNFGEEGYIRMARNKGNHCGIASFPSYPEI
# Sequence of Procathepsin L (P07711 whole entry): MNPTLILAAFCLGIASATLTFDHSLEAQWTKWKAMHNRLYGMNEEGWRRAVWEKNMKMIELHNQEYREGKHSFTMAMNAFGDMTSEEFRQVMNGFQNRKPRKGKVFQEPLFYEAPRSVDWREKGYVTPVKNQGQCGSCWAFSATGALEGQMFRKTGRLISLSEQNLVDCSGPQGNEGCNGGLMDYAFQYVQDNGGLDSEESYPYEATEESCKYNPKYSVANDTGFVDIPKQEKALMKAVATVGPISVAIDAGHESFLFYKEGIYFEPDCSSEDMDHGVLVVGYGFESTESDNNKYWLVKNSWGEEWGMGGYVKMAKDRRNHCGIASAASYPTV
SMILES,IC50 (Cathepsin K) [nM],IC50 (Cathepsin B) [nM],logD [1],solubility [2] [µM],IC50 (Cathepsin S) [nM],microsomal CLint [3] [µL/min/mg],IC50 (Procathepsin L; read-out: IC50) [nM],microsomal CLint [4] [µL/min/mg],IC50 (Procathepsin L)
CC(C)(C)[C@@H](C#N)NC(=O)[C@@H]1CCCC[C@H]1C(=O)N1CCc2[nH]c3ccc(F)cc3c2C1,785,31200,> 4.1,74,> 100000,99,> 100000,195,–
CC(C)c1ccc2[nH]c3c(c2c1)CN(C(=O)[C@@H]1CCCC[C@H]1C(=O)NC1(C#N)CC1)CC3,50,> 2900,4.1,84,> 4000,–,–,–,Not Active
N#CCNC(=O)[C@@H]1CCCC[C@H]1C(=O)N1CCc2ccccc2C1,2,712,–,–,–,23,3110,145,–
N#CC1(NC(=O)[C@@H]2CCCC[C@H]2C(=O)N2CCc3[nH]c4cccc(F)c4c3C2)CC1,10,> 2900,3.2,128,> 4000,57,–,322,Not Active
N#CCNC(=O)[C@@H]1CCCC[C@H]1C(=O)N1CCCCC1,73,8750,0.9,> 4900,2110,< 2,> 100000,12,–
N#CC1(NC(=O)[C@@H]2CCCC[C@H]2C(=O)N2CCc3[nH]c4cc(F)ccc4c3C2)CC1,4,> 2900,3,540,> 4000,36,–,89,Not Active
N#CC1(NC(=O)[C@@H]2CCCC[C@H]2C(=O)N2CCc3[nH]c4ccc(C(F)(F)F)cc4c3C2)CC1,–,> 2900,4.2,74,> 4000,33,–,82,Not Active
COc1ccccc1C(C#N)NC(=O)[C@@H]1CCCC[C@H]1C(=O)N1CCN(Cc2ccc(F)cc2)CC1 (some centres undefined),1,–,–,–,76,–,–,–,–
N#CCNC(=O)[C@@H]1CCCC[C@H]1C(=O)N1CCc2[nH]c3ccc(F)cc3c2C1,< 1,1420,–,–,–,18,> 40000,> 250,–
N#CC(NC(=O)[C@@H]1CCCC[C@H]1C(=O)N1CCN(c2ccc(F)cc2)CC1)c1ccccc1 (some centres undefined),3,–,–,–,258,–,–,–,–
N#CC1(NC(=O)[C@@H]2CCCC[C@H]2C(=O)N2CCc3[nH]c4c(Br)cccc4c3C2)CC1,4,> 2900,–,–,–,43,–,164,Not Active

# Further lines, results first:
IC50 (Cathepsin K) [nM],IC50 (Cathepsin B) [nM],logD [1],solubility [2] [µM],IC50 (Cathepsin S) [nM],microsomal CLint [3] [µL/min/mg],IC50 (Procathepsin L; read-out: IC50) [nM],microsomal CLint [4] [µL/min/mg],IC50 (Procathepsin L),SMILES
4,> 2900,–,–,> 4000,79,–,303,Not Active,CSc1cccc2c3c([nH]c12)CCN(C(=O)[C@@H]1CCCC[C@H]1C(=O)NC1(C#N)CC1)C3
–,> 2900,3.7,130,> 4000,87,–,> 350,Not Active,N#CC1(NC(=O)[C@@H]2CCCC[C@H]2C(=O)N2CCc3[nH]c4ccc(Cl)cc4c3C2)CC1
34,> 2900,1.5,902,> 4000,< 2,–,7.2,Not Active,CS(=O)(=O)c1ccc2c3c([nH]c2c1)CCN(C(=O)[C@@H]1CCCC[C@H]1C(=O)NC1(C#N)CC1)C3
< 1,–,–,–,183,–,–,–,–,CC(C)(F)C[C@H](N[C@@H](c1ccc(-c2ccc(S(C)(=O)=O)cc2)cc1)C(F)(F)F)C(=O)NC1(C#N)CC1 [ODANACATIB]
2,> 2900,2.5,400,> 4000,34,–,80,Not Active,N#Cc1cccc2c3c([nH]c12)CCN(C(=O)[C@@H]1CCCC[C@H]1C(=O)NC1(C#N)CC1)C3
< 1,> 2900,3,470,> 4000,55,–,311,Not Active,N#CC1(NC(=O)[C@@H]2CCCC[C@H]2C(=O)N2CCc3[nH]c4c(F)cccc4c3C2)CC1
17.3,73500,3.5,–,> 70000,–,> 40000,–,–,C[C@@H](C#N)NC(=O)[C@@H]1CCCC[C@H]1C(=O)N1CCc2[nH]c3ccc(F)cc3c2C1
18,–,–,–,–,4.5,> 100000,41,–,N#CCNC(=O)[C@@H]1CCCC[C@H]1C(=O)N1CC=CCC1
16.2,44900,3.1,460,> 100000,12,> 100000,> 250,–,C[C@H](C#N)NC(=O)[C@@H]1CCCC[C@H]1C(=O)N1CCc2[nH]c3ccc(F)cc3c2C1
2,> 2900,4,120,> 4000,19,–,53,Not Active,N#CC1(NC(=O)[C@@H]2CCCC[C@H]2C(=O)N2CCc3[nH]c4c(OC(F)(F)F)cccc4c3C2)CC1
5,> 2900,3.8,150,> 4000,26,–,116,Not Active,N#CC1(NC(=O)[C@@H]2CCCC[C@H]2C(=O)N2CCc3[nH]c4c(C(F)(F)F)cccc4c3C2)CC1
3,> 2900,2.8,300,> 4000,170,–,> 350,Not Active,Cn1c2c(c3c(F)c(F)ccc31)CN(C(=O)[C@@H]1CCCC[C@H]1C(=O)NC1(C#N)CC1)CC2
2,> 2900,–,–,–,46,–,226,Not Active,N#CC1(NC(=O)[C@@H]2CCCC[C@H]2C(=O)N2CCc3[nH]c4c(Cl)cccc4c3C2)CC1
